This is an account of results in ChEMBL document CHEMBL5055647, “Identification and Biological Activity of NFAT-133 Congeners from Streptomyces pactum” (J Nat Prod, 2021).

Calls of active or inactive are those of the source. No cut-off for these calls is given here.

One series has as its system Staphylococcus aureus. The experiment in a line: Antibacterial activity against Staphylococcus aureus ATCC 12600 by Whatman paper based disk diffusion assay. It counts as functional, organism-based. The method, boiled down:
(§1)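 Test strains grown overnight in LB at 30 °C, 200 rpm; 100 μL culture mixed into 10 mL warm 0.7% LB soft agar and plated. Paper disks loaded with 10 μL of 10 mM compound solution, plates incubated at 37 °C; activity judged by presence and diameter of inhibition zone. Ampicillin (2 mg/mL) positive control.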
(In general: In agar diffusion tests the substance spreads into inoculated agar from a disc or well.)

Another series deals with Bacillus subtilis. The experiment in a line: Antibacterial activity against Bacillus subtilis ATCC 6051 by Whatman paper based disk diffusion assay. The class given is functional, organism-based. An outline of the steps:
as §1

The next series has as its system Escherichia coli. As to the kind of experiment: Antibacterial activity against Escherichia coli ATCC 11775 by Whatman paper based disk diffusion assay. The class given is functional, organism-based. The method, boiled down: as §1
Another series deals with Pseudomonas aeruginosa. The experiment in a line: Antibacterial activity against Pseudomonas aeruginosa ATCC 9721 by Whatman paper based disk diffusion assay. The class given is functional, organism-based. The method, boiled down: as §1
The test system of series [1] is RAW264.7. As to the kind of experiment: Cytotoxicity against mouse RAW264.7 cells up to 50 uM by MTT assay. The class given is cell-based. The settings on record: raw264.7, 50 µM. An outline of the steps:
(§2)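 Cells kept in high-glucose DMEM with 10% heat-inactivated FBS, streptomycin, amphotericin B, 37 °C, 5% CO2; exponential-phase cells seeded ~1.0 × 10^4/well, grown 12 h, then exposed to serial dilutions of compound; medium-only controls. Viability by MTT, absorbance 490 nm.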
On the technique in general: Tetrazolium dyes change colour on reduction, which living cells bring about.

The subject of another series is HeLa. As to the kind of experiment: Cytotoxicity against human HeLa cells up to 50 uM by MTT assay. It counts as functional, cell-based. An outline of the steps:
as §2

The subject of another series is NCI-H460. As to the kind of experiment: Cytotoxicity against human NCI-H460 cells up to 50 uM by MTT assay. The class given is functional, cell-based. An outline of the steps:
as §2

Another series concerns MCF7. As to the kind of experiment: Cytotoxicity against human MCF7 cells up to 50 uM by MTT assay. It counts as functional, cell-based. The method, boiled down:
as §2

For series [2], the system named is RAW264.7. As to the kind of experiment: Inhibition of LPS-induced NO production in mouse RAW264.7 cells preincubated for 1 hr followed by LPS stimulation measured after 24 hrs by Griess reagent based assay. The class given is functional, cell-based. The settings on record: time 25.0 hrs. The method, boiled down: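 Murine macrophages seeded ~1 × 10^4/well, grown 12 h, pretreated with compound 1 h, then LPS 25 ng/mL added for 24 h. Supernatant nitrite measured by Griess reagent (1:1, 37 °C, 15 min, dark), absorbance 520 nm, quantified against 0–100 μM sodium nitrite standards; mean ± SD of independent experiments, t-test, p < 0.05.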
For orientation: The Griess reaction detects nitrite, a stable product of nitric oxide.

As to `CC(=O)[C@@H](C)[C@@H]1O[C@@H](CCO)c2cc(C)ccc2[C@@H]1C`, the result in the series with Staphylococcus aureus, with Bacillus subtilis, with Escherichia coli, in the series on Pseudomonas aeruginosa, in the series on HeLa and in the series with NCI-H460 was inactive. In addition, the outcome with MCF7 was inactive. In addition, the Activity entry in the series with RAW264.7 [1] is given as “Non-Toxic”. The inhibition result in the series with RAW264.7 [2] is “Dose-dependent effect”.
With `C=C[C@H](O)c1cc(C)ccc1[C@H](C)[C@@H](O)[C@H](C)C(C)=O`, the outcome in the series with Staphylococcus aureus, in the series with Bacillus subtilis, with Escherichia coli, in the series with Pseudomonas aeruginosa, in the series on HeLa and with NCI-H460 was inactive. In the series with MCF7, the result was inactive. In addition, in the series with RAW264.7 [1], the Activity entry is on record as “Non-Toxic”. The inhibition entry in the series on RAW264.7 [2] was “Dose-dependent effect”.
`CC(=O)[C@@H](C)[C@H](O)[C@@H](C)c1ccc(C)cc1/C=C/CO`: the outcome in the series on Staphylococcus aureus, in the series on Bacillus subtilis, with Escherichia coli, in the series with Pseudomonas aeruginosa, in the series on HeLa and in the series on NCI-H460 was inactive. Also, in the series with MCF7, the outcome was inactive. In the series on RAW264.7 [1], the Activity result is reported as “Non-Toxic”. In the series with RAW264.7 [2], the inhibition result was “Dose-dependent effect”.
In the case of `CC(=O)[C@@H](C)[C@@H]1O[C@H](CCO)c2cc(C)ccc2[C@@H]1C`, the outcome in the series on Staphylococcus aureus, in the series on Bacillus subtilis, in the series with Escherichia coli, in the series on Pseudomonas aeruginosa, in the series on HeLa and in the series with NCI-H460 was inactive. In the series with MCF7, the outcome was inactive. Also, in the series on RAW264.7 [1], the Activity result is listed as “Non-Toxic”. Moreover, in the series on RAW264.7 [2], the inhibition entry is “Dose-dependent effect”.
